{"source": "ChEMBL document CHEMBL4177662", "about": "“Phosphamide-containing diphenylpyrimidine analogues (PA-DPPYs) as potent focal adhesion kinase (FAK) inhibitors with enhanced activity against pancreatic cancer cell lines” (Bioorg Med Chem, 2017)", "key": {"ASPC1 [1]": {"system": "ASPC1", "experiment": "Induction of apoptosis in human Aspc-1 cells assessed as late apoptotic cells at 10 uM after 72 hrs by Annexin V-FITC/propidium iodide staining-based flow cytometry (reference value: 0%)", "format": "functional", "in_short": "(§1)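 AsPC-1 cells (3 to 5×10^5 per well) were treated with DMSO solvent control or compound for 72 h in medium with 5% FBS. Cells were then stained with Annexin V-FITC and propidium iodide and analysed by flow cytometry. One representative experiment shown.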"}, "ASPC1 [2]": {"system": "ASPC1", "experiment": "Antiproliferative activity against human Aspc-1 cells assessed as cell viability at 8 uM after 48 hrs by MTT assay (reference value: 98.1%)", "format": "functional", "conditions": "ASPC1, 48 h, read-out: Activity"}, "ASPC1 [3]": {"system": "ASPC1", "experiment": "Induction of apoptosis in human Aspc-1 cells assessed as necrotic cells at 10 uM after 72 hrs by Annexin V-FITC/propidium iodide staining-based flow cytometry (reference value: 0%)", "format": "functional", "in_short": "as §1"}, "ASPC1 [4]": {"system": "ASPC1", "experiment": "Cell cycle arrest in human Aspc-1 cells assessed as accumulation at S phase at 5 uM after 72 hrs by propidium iodide staining-based flow cytometry (reference value: 59.70%)", "format": "functional"}, "ASPC1 [5]": {"system": "ASPC1", "experiment": "Cell cycle arrest in human Aspc-1 cells assessed as accumulation at S phase at 2.5 uM after 72 hrs by propidium iodide staining-based flow cytometry (reference value: 59.70%)", "format": "functional"}, "BXPC-3": {"system": "BXPC-3", "experiment": "Antiproliferative activity against human BxPC3 cells after 72 hrs by MTT assay", "format": "functional, cell-based", "conditions": "BXPC-3, 72 h", "in_short": "(§2)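 Cells grown in DMEM with 10% FBS and 1% penicillin-streptomycin at 37 °C, 5% CO2. Seeded at 4,000 to 5,000 cells/well, cultured one day, then exposed to compounds for 72 h at 1.25 to 40 μmol/L, five replicates per concentration. MTT absorbance read at 570 nm. IC50 from five-point dose-response curves; mean of at least three separate experiments.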"}, "PANC-1": {"system": "PANC-1", "experiment": "Antiproliferative activity against human PANC1 cells after 72 hrs by MTT assay", "format": "functional, cell-based", "conditions": "PANC-1, 72 h", "in_short": "as §2"}, "ASPC1 [6]": {"system": "ASPC1", "experiment": "Induction of apoptosis in human Aspc-1 cells assessed as necrotic cells at 5 uM after 72 hrs by Annexin V-FITC/propidium iodide staining-based flow cytometry (reference value: 0%)", "format": "functional", "in_short": "as §1"}, "[7]": {"experiment": "Antiproliferative activity against human HPDE6c7 cells after 72 hrs by MTT assay", "format": "cell-based", "conditions": "HPDE6c7, 72 h", "in_short": "as §2"}}, "note": "pIC50: −log10 of the molar value."}
{"smiles": "CCOP(=O)(CCCOc1ccc(Nc2ncc([N+](=O)[O-])c(Nc3ccccc3C(=O)NC)n2)cc1)N1CCOCC1", "note": "(centres undefined)", "values": [{"measurement": "Activity", "setting": "ASPC1 [1]", "result": 75.3, "unit": "%"}, {"measurement": "viability at 8 µM", "setting": "ASPC1 [2]", "result": 30.2, "unit": "%"}, {"measurement": "Activity", "setting": "ASPC1 [3]", "result": 0.4, "unit": "%"}, {"measurement": "Activity", "setting": "ASPC1 [4]", "result": 37.82, "unit": "%"}, {"measurement": "Activity", "setting": "ASPC1 [5]", "result": 28, "unit": "%"}, {"measurement": "pIC50", "setting": "BXPC-3", "result": 6.24}, {"measurement": "pIC50", "setting": "PANC-1", "result": "< 4.40"}, {"measurement": "Activity", "setting": "ASPC1 [6]", "result": 3.3, "unit": "%"}, {"measurement": "pIC50", "setting": "[7]", "result": "< 4.70"}]}
